Results reported in ChEMBL document CHEMBL1287642, “Synthesis, antiviral activity and cytotoxicity evaluation of Schiff bases of some 2-phenyl quinazoline-4(3)H-ones” (Eur J Med Chem, 2010).
Values after ≈ are worked out from the molar mass of the structure shown.

Legend:
[1] = Cytotoxicity against human HEL cells assessed as minimum concentration required to cause microscopically detectable alteration after 2 days; format: cell-based; conditions: read-out: Activity
[2] = tested on: Human alphaherpesvirus 1; experiment: Antiviral activity against Herpes simplex virus-1 KOS infected in human HEL cells assessed as protection against virus-induced cytopathogenicity after 2 days; format: functional, organism-based; conditions: Human alphaherpesvirus 1, KOS, 48 h
[3] = tested on: Human alphaherpesvirus 2; experiment: Antiviral activity against Herpes simplex virus-2 G infected in human HEL cells assessed as protection against virus-induced cytopathogenicity after 2 days; format: functional, organism-based; conditions: Human alphaherpesvirus 2, strain G, 48 h
[4] = tested on: Vesicular stomatitis virus; experiment: Antiviral activity against Vesicular stomatitis virus infected in human HEL cells assessed as protection against virus-induced cytopathogenicity after 2 days; format: functional, organism-based; conditions: 48 h
[5] = tested on: Human alphaherpesvirus 1; experiment: Antiviral activity against acyclovir-resistant TK deficient Herpes simplex virus-1 KOS infected in human HEL cells assessed as protection against virus-induced cytopathogenicity after 2 days; format: functional, organism-based; conditions: Human alphaherpesvirus 1, KOS, 48 h
[6] = Cytotoxicity against african green monkey Vero cells assessed as minimum concentration required to cause microscopically detectable alteration after 2 days; format: cell-based; conditions: chlorocebus sabaeus, read-out: Activity
[7] = tested on: Human respirovirus 3; experiment: Antiviral activity against Para influenza-3 virus infected in african green monkey Vero cells assessed as protection against virus-induced cytopathogenicity after 2 days; format: functional, organism-based; conditions: Human respirovirus 3, Vero, 48 h
[8] = tested on: Mammalian orthoreovirus 1; experiment: Antiviral activity against Reovirus-1 infected in african green monkey Vero cells assessed as protection against virus-induced cytopathogenicity after 2 days; format: functional, organism-based; conditions: Mammalian orthoreovirus 1, Vero, 48 h
[9] = tested on: Sindbis virus; experiment: Antiviral activity against Sindbis virus infected in african green monkey Vero cells assessed as protection against virus-induced cytopathogenicity after 2 days; format: functional, organism-based; conditions: 48 h
[10] = tested on: Coxsackievirus B4; experiment: Antiviral activity against Coxsackie virus B4 infected in african green monkey Vero cells assessed as protection against virus-induced cytopathogenicity after 2 days; format: functional, organism-based; conditions: Enterovirus B, 48 h
[11] = tested on: Punta Toro virus; experiment: Antiviral activity against Punta Toro virus infected in african green monkey Vero cells assessed as protection against virus-induced cytopathogenicity after 2 days; format: functional, organism-based; conditions: 48 h
[12] = Cytotoxicity against cat CRFK cells by MTS assay; format: cell-based, Felis catus; conditions: crfk
Summary of the method: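 In uninfected CRFK cells, the 50% cytotoxic concentration was derived from cell viability measured by the colorimetric formazan-based MTS assay.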

[13] = tested on: Feline infectious peritonitis virus; experiment: Antiviral activity against Feline coronavirus FIPV infected in cat CRFK cells assessed as protection against virus-induced cytopathogenicity after 2 days by MTS assay; format: functional, cell-based; conditions: Alphacoronavirus 1, CRFK, 48 h
[14] = tested on: Felid alphaherpesvirus 1; experiment: Antiviral activity against Feline herpes virus infected in cat CRFK cells assessed as protection against virus-induced cytopathogenicity after 2 days by MTS assay; format: functional, organism-based; conditions: Felid alphaherpesvirus 1, CRFK, 48 h
[15] = Cytotoxicity against human HeLa cells assessed as minimum concentration required to cause microscopically detectable alteration after 2 days; format: cell-based; conditions: read-out: Activity
[16] = tested on: Vesicular stomatitis virus; experiment: Antiviral activity against Vesicular stomatitis virus infected in human HeLa cells assessed as protection against virus-induced cytopathogenicity after 2 days; format: functional, organism-based; conditions: 48 h
[17] = tested on: Coxsackievirus B4; experiment: Antiviral activity against Coxsackie virus B4 infected in human HeLa cells assessed as protection against virus-induced cytopathogenicity after 2 days; format: functional, organism-based; conditions: Enterovirus B, 48 h
[18] = tested on: Respiratory syncytial virus; experiment: Antiviral activity against Respiratory syncytial virus infected in human HeLa cells assessed as protection against virus-induced cytopathogenicity after 2 days; format: functional, organism-based; conditions: 48 h
[19] = Selectivity index, ratio of minimum concentration required to cause microscopically detectable alteration in human HEL cells to EC50 for Herpes simplex virus-1 KOS; format: toxicity, cell-based; conditions: read-out: Selectivity Index
Summary of the method: (§1)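 Cytotoxicity was taken as the concentration causing a microscopically detectable change in normal cell morphology (Vero or HEL). […] The selectivity index is the first divided by the second.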

[20] = Selectivity index, ratio of minimum concentration required to cause microscopically detectable alteration in human HEL cells to EC50 for Herpes simplex virus-2 G; format: toxicity, cell-based; conditions: read-out: Selectivity Index; summary of the method: as §1
[21] = Selectivity index, ratio of minimum concentration required to cause microscopically detectable alteration in human HEL cells to EC50 for acyclovir-resistant TK deficient Herpes simplex virus-1 KOS; format: toxicity, cell-based; conditions: read-out: Selectivity Index; summary of the method: as §1
[22] = Selectivity index, ratio of minimum concentration required to cause microscopically detectable alteration in human HEL cells to EC50 for acyclovir-resistant TK deficient Vaccina virus; format: toxicity, cell-based; conditions: read-out: Selectivity Index; summary of the method: as §1
[23] = tested on: Influenza A virus; experiment: Antiviral activity against influenza A virus H1N1 infected in MDCK cells assessed as protection against virus-induced cytopathogenicity at 100 ug/ml after 2 days; format: functional, organism-based
Summary of the method: (§2)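 Infected MDCK cells were treated. […] N.A. means not active at the highest concentration tested or at a subtoxic concentration.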

[24] = tested on: Influenza A virus; experiment: Antiviral activity against Influenza A virus H3N2 infected in MDCK cells assessed as protection against virus-induced cytopathogenicity at 100 ug/ml after 2 days; format: functional, organism-based; summary of the method: as §2
[25] = tested on: Influenza B virus; experiment: Antiviral activity against influenza B virus infected in MDCK cells assessed as protection against virus-induced cytopathogenicity at 100 ug/ml after 2 days; format: functional, organism-based; summary of the method: as §2
[26] = tested on: MDCK; experiment: Cytotoxicity against MDCK cells by MTS assay; format: cell-based, Canis lupus familiaris; conditions: dog, mdck
Summary of the method: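 In Madin Darby canine kidney cells, the 50% cytotoxic concentration was derived from cell viability measured by the colorimetric formazan-based MTS assay.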

[27] = Cytotoxicity against MDCK cells assessed as minimum concentration required to cause microscopically detectable alteration after 2 days; format: cell-based, Canis lupus familiaris; conditions: dog, read-out: Activity
[28] = tested on: Influenza A virus; experiment: Antiviral activity against influenza A virus H1N1 infected in MDCK cells assessed as cell viability at 100 ug/ml after 2 days by MTS assay; format: functional, organism-based
[29] = tested on: Influenza A virus; experiment: Antiviral activity against Influenza A virus H3N2 infected in MDCK cells assessed as cell viability at 100 ug/ml after 2 days by MTS assay; format: functional, organism-based
[30] = tested on: Influenza B virus; experiment: Antiviral activity against influenza B virus infected in MDCK cells assessed as cell viability at 100 ug/ml after 2 days by MTS assay; format: functional, organism-based

Compound	MCC at 48 h [1]	EC50 [2]	EC50 [3]	EC50 [4]	EC50 [5]	MCC at 48 h [6]	EC50 [7]	EC50 [8]	EC50 [9]	EC50 [10]	EC50 [11]	CC50 [12]	EC50 [13]	EC50 [14]	MCC at 48 h [15]	EC50 [16]	EC50 [17]	EC50 [18]	EC50 [23]	EC50 [24]	other results
O=c1c2ccccc2nc(-c2ccccc2)n1/N=C/c1ccccc1	> 100 µg/mL	7 mg/L (≈ 21.5 µM)	9 mg/L (≈ 27.7 µM)	> 100 mg/L	9 mg/L (≈ 27.7 µM)	20 µg/mL	> 4 mg/L	> 4 mg/L	> 4 mg/L	> 4 mg/L	> 4 mg/L	3.7 mg/L (≈ 11.4 µM)	> 0.8 mg/L	> 0.8 mg/L	20 µg/mL	> 4 mg/L	> 4 mg/L	> 4 mg/L	Not Active	Not Active	selectivity ratio [19]: 14; selectivity ratio [20]: 11; selectivity ratio [21]: 11; selectivity ratio [22]: 11; EC50 [25]: Not Active; CC50 [26]: 15 mg/L (≈ 46.1 µM); MCC at 48 h [27]: 20 µg/mL; EC50 [28]: Not Active; EC50 [29]: Not Active; EC50 [30]: Not Active
COc1ccc(/C=N/n2c(-c3ccccc3)nc3ccccc3c2=O)cc1	> 100 µg/mL	9 mg/L (≈ 25.3 µM)	8 mg/L (≈ 22.5 µM)	> 100 mg/L	9 mg/L (≈ 25.3 µM)	100 µg/mL	> 20 mg/L	> 20 mg/L	> 20 mg/L	> 20 mg/L	> 20 mg/L	13.7 mg/L (≈ 38.5 µM)	> 4 mg/L	> 4 mg/L	20 µg/mL	> 4 mg/L	> 4 mg/L	> 4 mg/L	Not Active	Not Active	selectivity ratio [19]: 11; selectivity ratio [20]: 13; selectivity ratio [21]: 11; selectivity ratio [22]: 11; EC50 [25]: Not Active; CC50 [26]: 8.2 mg/L (≈ 23.1 µM); MCC at 48 h [27]: 20 µg/mL; EC50 [28]: Not Active; EC50 [29]: Not Active; EC50 [30]: Not Active
COc1ccc(/C=N/n2c(-c3ccccc3)nc3ccccc3c2=O)cc1O	100 µg/mL	> 20 mg/L	> 20 mg/L	> 20 mg/L	> 20 mg/L	100 µg/mL	> 20 mg/L	> 20 mg/L	> 20 mg/L	> 20 mg/L	> 20 mg/L	42.7 mg/L (≈ 115 µM)	> 20 mg/L	> 20 mg/L	20 µg/mL	> 4 mg/L	> 4 mg/L	> 4 mg/L	Not Active	Not Active	EC50 [25]: Not Active; CC50 [26]: 47.4 mg/L (≈ 128 µM); MCC at 48 h [27]: 20 µg/mL; EC50 [28]: Not Active; EC50 [29]: Not Active; EC50 [30]: Not Active
COc1ccccc1/C=N/n1c(-c2ccccc2)nc2ccccc2c1=O	100 µg/mL	> 20 mg/L	> 20 mg/L	> 20 mg/L	> 20 mg/L	100 µg/mL	> 20 mg/L	> 20 mg/L	> 20 mg/L	> 20 mg/L	> 20 mg/L	14.4 mg/L (≈ 40.5 µM)	> 4 mg/L	> 4 mg/L	20 µg/mL	> 4 mg/L	> 4 mg/L	> 4 mg/L	Not Active	Not Active	EC50 [25]: Not Active; CC50 [26]: 12.4 mg/L (≈ 34.9 µM); MCC at 48 h [27]: 20 µg/mL; EC50 [28]: Not Active; EC50 [29]: Not Active; EC50 [30]: Not Active
O=c1c2ccccc2nc(-c2ccccc2)n1/N=C/c1ccc(Cl)cc1	100 µg/mL	> 20 mg/L	> 20 mg/L	> 20 mg/L	> 20 mg/L	20 µg/mL	> 4 mg/L	> 4 mg/L	> 4 mg/L	> 4 mg/L	> 4 mg/L	42.2 mg/L (≈ 117 µM)	> 20 mg/L	> 20 mg/L	20 µg/mL	> 4 mg/L	> 4 mg/L	> 4 mg/L	Not Active	Not Active	EC50 [25]: Not Active; CC50 [26]: 76.4 mg/L (≈ 212 µM); MCC at 48 h [27]: 20 µg/mL; EC50 [28]: Not Active; EC50 [29]: Not Active; EC50 [30]: Not Active
O=c1c2ccccc2nc(-c2ccccc2)n1/N=C/c1cccc([N+](=O)[O-])c1	≥ 20 µg/mL	> 20 mg/L	> 20 mg/L	> 20 mg/L	> 20 mg/L	20 µg/mL	> 4 mg/L	> 4 mg/L	> 4 mg/L	> 4 mg/L	> 4 mg/L	13.8 mg/L (≈ 37.3 µM)	> 4 mg/L	> 4 mg/L	20 µg/mL	> 4 mg/L	> 4 mg/L	> 4 mg/L	Not Active	Not Active	EC50 [25]: Not Active; CC50 [26]: > 100 mg/L; MCC at 48 h [27]: 20 µg/mL; EC50 [28]: Not Active; EC50 [29]: Not Active; EC50 [30]: Not Active
